Experimental data reported in paper PMC7498158 (Journal of Medicinal Chemistry, 2020).

Each compound was assayed on PLAAT2–5 (assay: gel-based competitive ABPP, statements for all tested PLAAT members). Details: 10 μM inhibitor, 30 min; active = residual protein labeling ≤50%.
Assay type: biochemical, human
In short: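 Human PLAAT cDNA (C-terminal FLAG, pcDNA3.1) was PEI-transfected into HEK293T; cytosol came from a 100,000g spin. Cytosol was preincubated with test compound (30 min, rt), then MB064 (20 min, rt). Conditions: PLAAT2 0.25 μg/μL, 250 nM; PLAAT3 0.5 μg/μL, 250 nM; PLAAT4/5 1 μg/μL, 500 nM. In-gel fluorescence was normalized to Coomassie, in triplicate. Single-concentration screen or IC50 from dose–response curves.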
`O=C(NCc1ccccc1)C(F)(F)C(O)CCc1ccccc1` (stereo not drawn) [Compound 3] was tested, and the “activity on PLAAT2–5 (in words)” value was “inactive”. In the case of `CCOC(=O)C(F)(F)C(O)CCc1ccccc1` (stereo not drawn) [Compound 4], the “activity on PLAAT2–5 (in words)” value is reported as “inactive”. In the case of `CN(CCc1ccccc1)C(=O)C(=O)CCc1ccc(Cl)cc1` [Compound 12], the “activity on PLAAT2–5 (in words)” value is reported as “complete loss of activity”. For `O=C(CCc1ccc(Cl)cc1)C(=O)N1CCCCC1` [Compound 13], the “activity on PLAAT2–5 (in words)” value was “did not show any activity”. In the case of `CN(C)C(=O)C(=O)CCc1ccc(Cl)cc1` [Compound 14], the “activity on PLAAT2–5 (in words)” value is reported as “did not show any activity”. In the case of `O=C(CCc1ccc(Cl)cc1)C(=O)N1CCOCC1` [Compound 15], the “activity on PLAAT2–5 (in words)” value is reported as “did not show any activity”. For `CN1CCN(C(=O)C(=O)CCc2ccc(Cl)cc2)CC1` [Compound 16], the “activity on PLAAT2–5 (in words)” value was “did not show any activity”. `COCCN(CCOC)C(=O)C(=O)CCc1ccc(Cl)cc1` [Compound 17] was tested, and the “activity on PLAAT2–5 (in words)” value was “did not show any activity”. `CCN(CCc1ccccc1)C(=O)C(=O)CCc1ccc(Cl)cc1` [Compound 22] was tested, and the “activity on PLAAT2–5 (in words)” value was “did not show any activity”. With `O=C(NCCc1ccccc1)C(O)CCc1ccc(Cl)cc1` (stereo not drawn) [Compound 23, 4-(4-Chlorophenyl)-2-hydroxy-N-phenethylbutanamide] the “activity on PLAAT2–5 (in words)” value was “no activity”.

Same assay, conditions: focused library screen
In the case of `O=C(CCc1ccc(Cl)cc1)C(=O)NCCc1ccccc1` [Compound 1, 4-(4-Chlorophenyl)-2-oxo-N-phenethylbutanamide], the “hit potency for all tested PLAAT members (in words)” value is reported as “submicromolar”. For `O=C(CCc1ccc(Cl)cc1)C(=O)NCCCCc1ccccc1` [Compound 2], the “hit potency for all tested PLAAT members (in words)” value was “submicromolar”.
